The values below come from ChEMBL document CHEMBL4368908 (J Med Chem, 2019).

Activity calls are given as the source filed them. No cut-off for these calls is given here. Bounds are passed on as bounds.

In test [1] the target is T1, Inositol hexakisphosphate kinase 2 (Mus musculus) (UniProt Q80V72).
T1 sequence (whole entry): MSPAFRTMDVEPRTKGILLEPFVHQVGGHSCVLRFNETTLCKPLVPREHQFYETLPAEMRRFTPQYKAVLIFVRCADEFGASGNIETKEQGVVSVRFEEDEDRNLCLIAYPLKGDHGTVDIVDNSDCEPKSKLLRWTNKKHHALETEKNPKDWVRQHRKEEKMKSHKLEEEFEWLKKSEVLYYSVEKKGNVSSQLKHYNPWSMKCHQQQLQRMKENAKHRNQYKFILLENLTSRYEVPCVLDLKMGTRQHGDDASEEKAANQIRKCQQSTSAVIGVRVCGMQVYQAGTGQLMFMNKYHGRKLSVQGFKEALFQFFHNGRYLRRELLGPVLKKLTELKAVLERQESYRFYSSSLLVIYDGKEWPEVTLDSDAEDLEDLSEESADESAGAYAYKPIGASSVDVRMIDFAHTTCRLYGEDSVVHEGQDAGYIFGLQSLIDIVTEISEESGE
Put plainly: Inhibition of IP6K2 in mouse 3T3-L1 cells assessed as AKT phosphorylation at T308 at 1 uM after 3 hrs by Western blot analysis. In kind it is cell-based. The method, boiled down:
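TNP reference treatment: 2-day post-confluent 3T3-L1 preadipocytes given 1 μM TNP in DMSO (final 0.1%) for 3 h. Lysates (20 μg protein) immunoblotted for phospho-AKT T308 and total AKT. pAKT/total AKT ratio normalized to sum of ratios per gel; one-way ANOVA (Dunnett) versus DMSO vehicle.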
In general terms: A western blot detects proteins with antibodies after separation by electrophoresis.

In test [2] the test system is HCT-116. Description: Down regulation of insp5 levels in human [3H]-inositol-labelled HCT116 cells at 10 uM after 3.5 hrs by HPLC analysis. In kind it is functional, cell-based. The method, boiled down: (§1)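 HCT116 cells labelled with [3H]inositol at 20 μCi/ml, then treated 3.5 h with 10 μM flavonoid in DMSO (final 0.1%; vehicle controls). Quenched with PCA; extracted [3H]InsP5, InsP6 and InsP7 resolved by CarboPac HPLC and quantified as peak DPM relative to DMSO control.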

Test [3] concerns HEK293. Description: Down regulation of insp5 levels in [3H]-inositol-labelled HEK293 cells at 2.5 uM after 3.5 hrs by HPLC analysis. In kind it is functional, cell-based. The conditions noted are these: Homo sapiens. The method in brief:
(§2)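 HEK293 cells labelled with [3H]inositol (20 μCi/ml), treated 3.5 h with 2.5 μM flavonoid in DMSO (final 0.1%; vehicle controls). PCA-quenched extracts analysed by CarboPac HPLC for InsP5, InsP6, InsP7 relative to DMSO control. Means ± SE, n=3; Dunnett's one-way ANOVA.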

Test [4] addresses RAC-alpha serine/threonine-protein kinase (Homo sapiens) (UniProt P31749). Description: Effect on AKT activity in human HCT116 cells assessed as AKT phosphorylation at T308 residues at 2.5 uM after 3 hrs by Western blot analysis. The test is classed as cell-based. The method, boiled down: (§3)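 Cells (3T3-L1 preadipocytes 2 days post-confluent; HCT116 1 day post-confluent) treated 3 h with 2.5 μM flavonoid in DMSO (final DMSO 0.1%, vehicle control). Lysed in Tris pH 7.4/NaCl/Triton X-100 with protease-phosphatase inhibitors; 20 μg protein by SDS-PAGE and immunoblot for phospho-AKT T308 and total AKT. pAKT/total AKT ratio normalized to sum of ratios per gel; Dunnett's one-way ANOVA versus DMSO.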

Test [5] deals with T2, Inositol polyphosphate multikinase (Homo sapiens, UniProt Q8NFU5). Description: Inhibition of IPMK in [3H]-inositol-labelled HEK293 cells assessed as reduction in insp5 levels at 2.5 uM after 3.5 hrs by HPLC analysis relative to control. The test is classed as cell-based. The method, boiled down: as §2
T2 sequence (Q8NFU5 whole entry): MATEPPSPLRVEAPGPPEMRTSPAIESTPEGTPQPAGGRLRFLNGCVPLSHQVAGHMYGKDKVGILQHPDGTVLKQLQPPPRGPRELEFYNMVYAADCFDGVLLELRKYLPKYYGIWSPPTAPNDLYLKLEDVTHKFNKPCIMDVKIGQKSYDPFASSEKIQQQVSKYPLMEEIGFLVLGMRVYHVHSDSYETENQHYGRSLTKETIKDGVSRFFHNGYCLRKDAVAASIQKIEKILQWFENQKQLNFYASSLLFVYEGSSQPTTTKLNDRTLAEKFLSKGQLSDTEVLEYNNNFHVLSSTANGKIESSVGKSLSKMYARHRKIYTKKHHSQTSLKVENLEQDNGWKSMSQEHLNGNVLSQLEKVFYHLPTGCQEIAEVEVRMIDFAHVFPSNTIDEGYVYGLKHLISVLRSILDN
Test [6] addresses T2, Inositol polyphosphate multikinase. Put plainly: Inhibition of IPMK in human [3H]-inositol-labelled HCT116 cells assessed as reduction in insp5 levels at 2.5 uM up to 200 mins by HPLC analysis relative to control. The method in brief: (§4)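 Time course: HCT116 cells prelabelled with [3H]inositol (20 μCi/ml) and treated with 2.5 μM flavonoid in DMSO (final 0.1%) for the indicated times. InsP5, InsP6 and InsP7 measured by CarboPac HPLC after PCA quench and extraction. Means ± SE, n=3–4.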

Test [7] addresses RAC-alpha serine/threonine-protein kinase (Mus musculus) (UniProt P31750). Description: Activation of AKT activity in mouse 3T3-L1 cells assessed as increase in AKT phosphorylation at T308 residues at 2.5 uM after 3 hrs by Western blot analysis. In kind it is cell-based. The method in brief:
as §3

Test [8] deals with T2, Inositol polyphosphate multikinase. Description: Inhibition of IPMK in human [3H]-inositol-labelled HCT116 cells assessed as reduction in insp5 levels at 10 uM after 3.5 hrs by HPLC analysis relative to control. The method in brief: as §1
For test [9], the system named is HCT-116. Put plainly: Down regulation of insp5 levels in human [3H]-inositol-labelled HCT116 cells at 2.5 uM after 3.5 hrs by HPLC analysis. The test is classed as functional, cell-based. The method, boiled down:
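HCT116 cells labeled with [³H]inositol (20 μCi/ml) were treated for 3.5 h with 2.5 μM flavonoid; compounds were added in DMSO, final 0.1%. Cells were PCA-quenched, and InsPs were extracted and resolved by CarboPac HPLC. Values are versus DMSO controls, n=3–4, by one-way ANOVA (Dunnett).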

Test [10] addresses T2, Inositol polyphosphate multikinase. Put plainly: Inhibition of IPMK in human [3H]-inositol-labelled HCT116 cells assessed as reduction in insp5 levels at 2.5 uM after 3.5 hrs by HPLC analysis relative to control. The method, boiled down:
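[3H]inositol-labelled (20 μCi/ml) HCT116 cells exposed 3.5 h to 2.5 μM flavonoid in DMSO (final 0.1%). PCA quench, extraction and CarboPac HPLC of InsP5/InsP6/InsP7, compared with DMSO vehicle control. Means ± SE, n=3–4; Dunnett's one-way ANOVA versus DMSO.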

The target is the same in test [11]. Put plainly: Inhibition of human IPMK using insP3 as substrate preincubated for 15 mins followed by substrate and measured after 30 mins by TR-FRET assay. On the technique in general: TR-FRET usually uses a lanthanide donor and a delayed reading to cut background.
In test [12] the target is T3, Inositol hexakisphosphate kinase 2 (Homo sapiens, UniProt Q9UHH9).
T3 sequence (Q9UHH9 whole entry): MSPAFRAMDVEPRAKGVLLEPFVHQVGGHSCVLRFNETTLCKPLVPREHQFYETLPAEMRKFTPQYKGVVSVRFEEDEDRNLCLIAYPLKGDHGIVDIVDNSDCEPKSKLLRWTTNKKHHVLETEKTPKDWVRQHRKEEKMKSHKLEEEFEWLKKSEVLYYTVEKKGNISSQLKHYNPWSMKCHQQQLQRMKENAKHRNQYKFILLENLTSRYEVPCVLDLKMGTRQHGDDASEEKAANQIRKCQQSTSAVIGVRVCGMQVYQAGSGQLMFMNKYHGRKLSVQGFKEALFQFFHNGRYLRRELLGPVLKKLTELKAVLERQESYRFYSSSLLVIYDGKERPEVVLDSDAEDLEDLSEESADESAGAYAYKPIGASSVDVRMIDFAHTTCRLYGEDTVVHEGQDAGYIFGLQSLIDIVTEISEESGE
Put plainly: Inhibition of human IP6K2 using insP6 as substrate preincubated for 15 mins followed by substrate and measured after 30 mins by TR-FRET assay.

The species named for test [13] is Homo sapiens. Description: Selectivity ratio of IC50 for human IPMK to IC50 for human IP6K2. The method, boiled down:
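Recombinant human IPMK (12 nM) or IP6K2 (400 nM) equilibrated 15 min at room temperature with compound (10-point, 0.005–100 μM, 1% DMSO) in 50 mM HEPES pH 7.5, 0.01% Brij-35, 10 mM MgCl₂, 1 mM EGTA. Reaction started with 10 μM ATP plus 10 μM InsP₃ (IPMK) or InsP₆ (IP6K2), run 30 min. ADP detected by Adapta TR-FRET. IC50 from 4-parameter fit.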

Test [14] has as its system HCT-116. Put plainly: Down regulation of insp5 levels in human [3H]-inositol-labelled HCT116 cells at 2.5 uM up to 200 mins by HPLC analysis. In kind it is functional, cell-based. The method, boiled down:
as §4

The target in test [15] is RAC-alpha serine/threonine-protein kinase (Homo sapiens) (UniProt P31749). Description: Effect on AKT activity in human HCT116 cells assessed as AKT phosphorylation at T308 residues at 10 uM after 3 hrs by Western blot analysis. The test is classed as cell-based.
Sequence of RAC-alpha serine/threonine-protein kinase (Homo sapiens) (P31749 whole entry): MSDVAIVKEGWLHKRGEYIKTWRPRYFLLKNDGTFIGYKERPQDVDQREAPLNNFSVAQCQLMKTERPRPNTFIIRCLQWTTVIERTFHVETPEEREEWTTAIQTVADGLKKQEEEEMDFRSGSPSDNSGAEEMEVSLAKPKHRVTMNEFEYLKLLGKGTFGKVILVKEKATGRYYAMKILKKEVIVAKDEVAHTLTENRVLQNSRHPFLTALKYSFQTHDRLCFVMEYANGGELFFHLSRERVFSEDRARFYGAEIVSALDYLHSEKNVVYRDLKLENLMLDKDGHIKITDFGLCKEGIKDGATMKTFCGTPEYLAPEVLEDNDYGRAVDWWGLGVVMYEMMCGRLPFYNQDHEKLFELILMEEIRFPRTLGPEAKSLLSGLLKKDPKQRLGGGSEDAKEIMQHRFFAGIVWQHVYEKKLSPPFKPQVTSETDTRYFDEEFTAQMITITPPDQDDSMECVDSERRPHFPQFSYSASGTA
The target in test [16] is RAC-alpha serine/threonine-protein kinase (Mus musculus) (UniProt P31750). Description: Activation of AKT activity in mouse 3T3-L1 cells assessed as increase in AKT phosphorylation at T308 residues at 10 uM after 3 hrs by Western blot analysis. In kind it is cell-based.
Sequence of RAC-alpha serine/threonine-protein kinase (Mus musculus) (P31750 whole entry): as the sequence (P31749 whole entry) above, with S2N, A50S, T100A, K112R, E117T, K389T, G410N, H415D counted along it

The inhibition is the drop in the measured response relative to a control, in per cent. With `COc1ccc(-c2cc(=O)c3c(O)cc(O)cc3o2)cc1O`, the inhibition entry in [1] is “Active”. For the same compound, the inhibition result in test [2], in [3], in test [5], in test [6], in test [8] and in [9] was “inactive” throughout. In addition, the inhibition entry in [10] is “inactive”. For the same compound, in [4], the result was inactive. Besides, the outcome in test [7] was Active.
The IC50 is the midpoint of a concentration-inhibition curve. Turning to `O=c1cc(-c2ccc(O)c(O)c2)oc2cc(O)cc(O)c12` [LUTEOLIN], the inhibition entry in test [1] is “Active”. The inhibition result in [3], in test [5], in test [9] and in test [10] was “inactive” throughout. Further, in test [4], the outcome was inactive. Further, the IC50 in test [11] came to 5.5 µM; in [12], 1.3 µM. The result in test [7] was Active. In [13], the Ratio IC50 was found to be 4.2.
Regarding `COc1ccc(-c2cc(=O)c3c(O)cc(O)cc3o2)cc1` [ACACETIN], the IC50 was over 30 µM in test [11] and 5.7 µM in [12]. Further, the Ratio IC50 in test [13] is over 5.3.
`O=c1c(O)c(-c2ccc(O)c(O)c2)oc2cc(O)cc(O)c12` [QUERCETIN]: the inhibition entry in test [1] is “Active”. Further, the inhibition result in test [2], in test [3], in test [5], in test [6], in [14] and in test [9] was “inactive” each time. The inhibition result in [10] is “inactive”. Further, in test [4], the outcome was inactive. The compound also showed an IC50 in [11] of 2.3 µM. The outcome in test [7] was Active. In addition, in test [8], the inhibition amounted to 25%.
`COc1cc(O)c2c(=O)cc(-c3ccc(O)cc3)oc2c1` [GENKWANIN]: the figures for the concentration for half-maximal inhibition (IC50) in test [11] and in test [12] were over 30 µM and 24 µM, respectively. The Ratio IC50 in test [13] was over 1.3.
The matching figures for `O=C1C[C@@H](c2ccc(O)c(O)c2)Oc2cc(O)cc(O)c21` [ERIODICTYOL]: over 30 µM, 25.3 µM and over 1.2.
On to `O=c1c(O)c(-c2cc(O)c(O)c(O)c2)oc2cc(O)cc(O)c12` [MYRICETIN], for which the IC50 in test [11] worked out at 1.1 µM; in test [12] it was 0.7 µM. Also, the inhibition entry in [9] and in test [10] was “inactive” in each case.
For the compound `O=c1cc(-c2ccc(O)c(O)c2)oc2ccccc12`, the IC50 is over 30 µM in [11] and 11.4 µM in [12]. Further, the Ratio IC50 in [13] was over 2.6.
Turning to `O=c1cc(-c2ccc(O)c(O)c2)oc2cccc(O)c12`, the IC50 in test [11] is over 30 µM; in [12] it was 8 µM. Moreover, the Ratio IC50 in [13] was over 3.8.
As to `O=c1cc(-c2ccc(O)cc2)oc2cc(O)cc(O)c12` [APIGENIN], the half-inhibitory concentration (IC50) in [11] came out at 29 µM; in test [12], 7.1 µM. In addition, the Ratio IC50 in [13] was determined as 4.1.
Consider `O=c1cc(-c2ccc(O)cc2)oc2cccc(O)c12`, for which the IC50 in test [11] and in test [12] was over 30 µM each time.
In the case of `COc1cc(O)c2c(=O)c(O)c(-c3ccc(O)c(O)c3)oc2c1` [RHAMNETIN], the IC50 came out at 14 µM in test [11] and 1.8 µM in test [12]. In addition, the inhibition result in test [9] and in test [10] was “inactive” in each case. The Ratio IC50 in test [13] was over 7.8.
In the case of `O=c1cc(-c2ccc(O)cc2)oc2cc(O)ccc12`, the IC50 in test [11] was over 30 µM; in test [12] it was 18.3 µM. The Ratio IC50 in [13] is over 1.6.
Regarding `O=C1C[C@@H](c2ccc(O)cc2)Oc2cc(O)cc(O)c21` [NARINGENIN], the IC50 in test [11] and in test [12] was over 30 µM in each case.
For `COc1cc(-c2oc3cc(O)cc(O)c3c(=O)c2O)ccc1O` [ISORHAMNETIN], the values for the IC50 in test [11] and in test [12] were 2.2 µM and 0.5 µM, respectively. Besides, the inhibition result in test [9] and in [10] was “inactive” throughout. In addition, the Ratio IC50 in test [13] is 4.4.
With `O=[N+]([O-])c1ccc(CNc2nc(NCc3cccc(C(F)(F)F)c3)nc3[nH]cnc23)cc1`, in test [15], the result was inactive. Besides, the outcome in test [16] was Active.
For the compound `O=c1c(O)c(-c2ccc(O)cc2)oc2cc(O)cc(O)c12` [KAEMPFEROL], the IC50 in test [11] came to 4.4 µM; in [12], 2.5 µM. Besides, the inhibition result in [9] and in [10] was “inactive” throughout. Besides, the Ratio IC50 in [13] stood at 1.8.
As for `O=c1cc(-c2ccc(O)cc2)oc2ccc(O)cc12`, the results for the IC50 in [11] and in test [12] were over 30 µM and 12.9 µM, respectively. Besides, the Ratio IC50 in test [13] was over 2.3.
